High-throughput results deposited in PubChem BioAssay by several laboratories.
The list is not random: actives were taken first. Their share in the collection is about 4.9%.
STAT3 activator: IL-6 driven STAT3 reporter potentiators, primary screen, U3A cells, luciferase, luminescence, MLSCN library. IL-6 STAT3-luciferase reporter; 100% = signal with IL-6 EC80 alone. 190,000 tested, 0.91% active. activation (% of control), % at 5.6 µM;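 active means activation above the screen-wide mean of compound activation plus 3 SD, cut at about 130% in these data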;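 further: 0% = background luminescence of wells with medium and substrate only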
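Material: STAT1-lacking human U3A cells, STAT3 luciferase reporter | Benchmarks: IL-6-only wells as 100% reference | Probe or stimulus: IL-6 (33 ng/mL) | Timing: Compound 1 h, then IL-6 6 h at 37 °C | Detection: Luminescence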
NF-kB neuron act: activators of NF-kB expression in neurons, primary screen, cell-based, HTS. fold change at 12.5 µM. 190,000 tested, 1.6% active. human neuronal cells, NF-kB reporter expression; hits give high values. AID 1239, 2008; in the data active means fold change above about 3.3
STAT1 activator: STAT1 signaling activators, primary screen, cell-based, HTS, luciferase reporter; NIH 3T3 STAT1-luciferase reporter, IFN-gamma, luminescence; 100% = IFN-gamma alone, no compound; activation (% of control), % at 5.5 µM; 200,000 tested, 2.6% active; AID 932, 2007;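 active means activation above the screen-wide mean activation plus 3 SD, cut at about 130% in these data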;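 further: raw ratio to IFN-gamma control signal so 100% means no change and 0% no light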
STAT3 inh-1: IL-6 driven STAT3 reporter inhibitors, primary screen, U3A cells, luciferase, luminescence, MLSCN library. 190,000 tested, 0.89% active. inhibition, % at 5.5 µM. IL-6 STAT3-luciferase reporter; host cell line lacks STAT1;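 active means inhibition above the mean inhibition across all screened compounds plus 3 SD, cut at about 44% in these data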;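 further: 0% = DMSO only wells and 100% = 100 µM nifuroxazide control wells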
APP 5'UTR act: activators of APP 5'UTR luciferase reporter, primary screen, SH-SY5Y cells; SH-SY5Y APP 5'UTR luciferase reporter, luminescence; zero percent = DMSO vehicle wells; activation, % at 2 µM; 190,000 tested, 1% active; AID 1276, 2008;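 active means activation above a set limit, based on mean plus 3 SD of controls, cut at about 140% in these data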
STAT1 inh: STAT1 signaling inhibitors, primary screen, cell-based, HTS, luciferase reporter; NIH 3T3 STAT1-luciferase reporter, IFN-gamma, luminescence; inhibition, % at 5.5 µM; 200,000 tested, 0.35% active; AID 920, 2007;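 active means inhibition above a set limit, the mean inhibition across all tested compounds plus 3 SD, cut at about 34% in these data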;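 further: 0% = IFN-gamma with DMSO and 100% = IFN-gamma with 300 µM nifuroxazide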
STAT3 inh-2: STAT3 reporter inhibitors, retest of hits, confirmation, U3A cells, luciferase, luminescence; IL-6 STAT3 luciferase reporter; cell line lacks STAT1; 1,200 tested, 45% active; inhibition, % at 5.7 µM; shares compounds with STAT3 inh-1; AID 1265, 2008;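 active means inhibition above the hit cutoff computed for the primary STAT3 screen, cut at about 44% in these data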;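 further: 0% = IL-6 plus DMSO and 100% = IL-6 plus nifuroxazide control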
NFkB inh STAT3ct: NF-kB reporter inhibitors in human cells, confirmation, counter-screen for STAT3 inhibitor project, cell-based, HEK293T, luciferase, TNF-alpha stimulus. inhibition, % at 5.7 µM. TNF-alpha induced. 1,200 tested, 36% active. shares compounds with STAT3 inh-1;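 active means inhibition above the mean of solvent-only control wells plus 3 SD, cutoff set per campaign, cut at about 13% in these data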;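 further: 0% = TNF-alpha with DMSO and 100% = TNF-alpha with MG high control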
STAT1 inh STAT3c: STAT1 reporter inhibitors, IFN-gamma induced, confirmation, counter-screen for STAT3 inhibitor project, cell-based, NIH 3T3, luciferase luminescence | shares compounds with STAT3 inh-1 | inhibition, % at 5.7 µM | NIH 3T3 STAT1-luciferase reporter | 1,200 tested, 27% active;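 active means inhibition above the mean plus 3 SD of solvent-only control wells, limit set per screening run, cut at about 16% in these data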;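 further: 0% = DMSO with IFN-gamma and 100% = nifuroxazide control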
Starred values were filed as active, the others as inactive.

For COc1cc(N/N=C/c2ccc(N(C)C)cc2)ncn1 the results were STAT3 activator 50, NF-kB neuron act 4.1*, STAT1 activator 69, STAT3 inh-1 61*, APP 5'UTR act 135*, STAT1 inh 33, STAT3 inh-2 8, NFkB inh STAT3ct 0 and STAT1 inh STAT3c -103.
Screening Oc1ccc(Cl)cc1C1=NNC(c2cc(Br)cc3c2OCOC3)C1 (centres undefined) returned STAT3 activator 91, NF-kB neuron act 1.3, STAT1 activator 104, STAT3 inh-1 13, APP 5'UTR act 11 and STAT1 inh -7.
Screening CCCOc1ccc(C(=O)Nc2ccc(N(C)C)cc2)cc1 returned STAT3 activator 67, NF-kB neuron act 1.4, STAT1 activator 119, STAT3 inh-1 47*, APP 5'UTR act 5, STAT1 inh -21, STAT3 inh-2 30, NFkB inh STAT3ct -15 and STAT1 inh STAT3c -42.
For CCCNC(=O)c1ccc(-c2nc3ccccc3s2)s1 the results were STAT3 activator 39, NF-kB neuron act 4.6*, STAT1 activator 88, STAT3 inh-1 75*, APP 5'UTR act 155*, STAT1 inh 13, STAT3 inh-2 45*, NFkB inh STAT3ct -12 and STAT1 inh STAT3c -106.
CCc1nnc(NC(=O)c2ccc(-c3ccc(F)cc3)o2)s1 was read as STAT3 activator 83, NF-kB neuron act 1.3, STAT1 activator 100, STAT3 inh-1 23, APP 5'UTR act 2 and STAT1 inh -2.
`Oc1ccccc1Nc1nc(NCC2CCCO2)c2ccccc2n1` (centres undefined) gave STAT3 activator 64, NF-kB neuron act 0.72, STAT1 activator 96, STAT3 inh-1 50*, APP 5'UTR act -5, STAT1 inh 4, STAT3 inh-2 33, NFkB inh STAT3ct -7 and STAT1 inh STAT3c 0.
CCC(CC)C(=O)NCCc1cc2ccc(C)cc2[nH]c1=O was read as STAT3 activator 100, NF-kB neuron act 1.1, STAT1 activator 108, STAT3 inh-1 5, APP 5'UTR act 5 and STAT1 inh -8.
COC(=O)c1c(NC(=O)COC(=O)Cn2cnc3ccccc32)sc2c1CCCC2 was read as STAT3 activator 110, NF-kB neuron act 1.1, STAT1 activator 96, STAT3 inh-1 -14, APP 5'UTR act 1 and STAT1 inh 4.
Screening CCOc1ccc(N=c2scc(-c3ccc(OC)cc3)n2CCO)cc1 returned STAT3 activator 54, NF-kB neuron act 0.91, STAT1 activator 98, STAT3 inh-1 59*, APP 5'UTR act 30, STAT1 inh 3, STAT3 inh-2 18, NFkB inh STAT3ct -2 and STAT1 inh STAT3c -5.
Screening O=C(Nc1ccc(-c2nc3ncccc3o2)cc1)c1ccc(Br)o1 returned STAT3 activator 81, NF-kB neuron act 1.4, STAT1 activator 106, STAT3 inh-1 25, APP 5'UTR act -3 and STAT1 inh -7.
For O=C(COC(=O)CSc1ccc2ccccc2c1)NCc1ccc2c(c1)OCO2 the results were STAT3 activator 92, NF-kB neuron act 1.3, STAT1 activator 96, STAT3 inh-1 9, APP 5'UTR act 5 and STAT1 inh 4.
For Cc1nc2ccccc2cc1OCc1ccccc1 the results were STAT3 activator 49, NF-kB neuron act 1.2, STAT1 activator 83, STAT3 inh-1 69*, APP 5'UTR act 5, STAT1 inh 19, STAT3 inh-2 50*, NFkB inh STAT3ct 8 and STAT1 inh STAT3c 3.
Cc1ccc(Cl)cc1N1CCN(C(=O)CSc2nnc3n2C(C)(C)Cc2ccccc2-3)CC1 was read as STAT3 activator 36, NF-kB neuron act 0.39, STAT1 activator 80, STAT3 inh-1 81*, APP 5'UTR act -7, STAT1 inh 21, STAT3 inh-2 72*, NFkB inh STAT3ct 15* and STAT1 inh STAT3c 17*.
Cc1cccc2cc(-c3ccccc3)c(-c3ccccc3)c[n+]12 was read as STAT3 activator 64, NF-kB neuron act 0.61, STAT1 activator 77, STAT3 inh-1 46*, APP 5'UTR act 0, STAT1 inh 26, STAT3 inh-2 19, NFkB inh STAT3ct -10 and STAT1 inh STAT3c 1.
For CCOC(=O)N1CCC(NC(=O)C2CCN(c3nc(-c4ccc(OC)cc4)no3)CC2)CC1 the results were STAT3 activator 63, NF-kB neuron act 0.96, STAT1 activator 93, STAT3 inh-1 50*, APP 5'UTR act -7, STAT1 inh 8, STAT3 inh-2 38, NFkB inh STAT3ct 12 and STAT1 inh STAT3c 12.
CN(C)c1ccc(C(=S)Nc2ccccc2)cc1 was read as STAT3 activator 53, NF-kB neuron act 2.9, STAT1 activator 139*, STAT3 inh-1 57*, APP 5'UTR act 132, STAT1 inh -44, STAT3 inh-2 23, NFkB inh STAT3ct -37 and STAT1 inh STAT3c -109.
`C#CC(=O)N(c1ccc(OC)c(OC)c1)C(C(=O)NC1CCCC1)c1cccs1` (centres undefined) gave STAT3 activator 15, NF-kB neuron act 0.13, STAT1 activator 68, STAT3 inh-1 108*, APP 5'UTR act -17, STAT1 inh 36*, STAT3 inh-2 89*, NFkB inh STAT3ct 19* and STAT1 inh STAT3c 32*.
`CNC(=O)c1sc(-c2ccccc2)nc1C` gave STAT3 activator 93, NF-kB neuron act 1.6, STAT1 activator 110, STAT3 inh-1 14, APP 5'UTR act 19 and STAT1 inh -11.
For O=C(COc1ccc(Br)cc1Br)NC1CCCC1 the results were STAT3 activator 61, NF-kB neuron act 2.7, STAT1 activator 141*, STAT3 inh-1 49*, APP 5'UTR act 53, STAT1 inh -47, STAT3 inh-2 53*, NFkB inh STAT3ct -2 and STAT1 inh STAT3c -43.
